Among the data in article PMC3302728 (Nature Communications, 2011) are EC50 and X-ray crystallography values, retold here.

Experiment [1] concerns the target GluN1/GluN2D NMDA receptor (Rattus norvegicus, UniProt P35439+Q62645). The experiment can be described thus: EC50 of agonist response. The experiment is classed as cell-based. Summed up:
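Xenopus laevis oocytes injected with 5-10 ng cRNA (GluN1:GluN2 ratio 1:2), stored at 15°C, recorded 2-4 days later at 23°C. Two-electrode voltage clamp at -30 to -60 mV in pH 7.4 HEPES bath with Ba2+ and 30 μM glycine. Concentration-response curves fitted per oocyte with a Hill equation to give EC50 and Hill coefficient.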

Experiment [2] concerns the target GluN2D ligand-binding domain (Rattus norvegicus, UniProt Q62645, DEL565-685). The experiment can be described thus: X-ray crystallography. The conditions noted are these: co-crystal with 10 mM ligand; D1-D2 cleft.

Sequence of GluN2D ligand-binding domain (Q62645 424-564, stated change not applied): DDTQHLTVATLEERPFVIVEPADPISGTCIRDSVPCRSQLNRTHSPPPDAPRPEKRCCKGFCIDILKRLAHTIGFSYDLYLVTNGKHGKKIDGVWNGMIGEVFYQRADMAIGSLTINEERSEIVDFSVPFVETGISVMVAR
Sequence of GluN2D ligand-binding domain (Q62645 686-827, stated change not applied): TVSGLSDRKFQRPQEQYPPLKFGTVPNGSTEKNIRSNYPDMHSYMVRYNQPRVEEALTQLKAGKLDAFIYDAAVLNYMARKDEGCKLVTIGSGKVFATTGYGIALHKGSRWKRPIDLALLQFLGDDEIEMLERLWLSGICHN
Sequence of GluN1/GluN2D NMDA receptor (Q62645 28-1323, other chains not shown): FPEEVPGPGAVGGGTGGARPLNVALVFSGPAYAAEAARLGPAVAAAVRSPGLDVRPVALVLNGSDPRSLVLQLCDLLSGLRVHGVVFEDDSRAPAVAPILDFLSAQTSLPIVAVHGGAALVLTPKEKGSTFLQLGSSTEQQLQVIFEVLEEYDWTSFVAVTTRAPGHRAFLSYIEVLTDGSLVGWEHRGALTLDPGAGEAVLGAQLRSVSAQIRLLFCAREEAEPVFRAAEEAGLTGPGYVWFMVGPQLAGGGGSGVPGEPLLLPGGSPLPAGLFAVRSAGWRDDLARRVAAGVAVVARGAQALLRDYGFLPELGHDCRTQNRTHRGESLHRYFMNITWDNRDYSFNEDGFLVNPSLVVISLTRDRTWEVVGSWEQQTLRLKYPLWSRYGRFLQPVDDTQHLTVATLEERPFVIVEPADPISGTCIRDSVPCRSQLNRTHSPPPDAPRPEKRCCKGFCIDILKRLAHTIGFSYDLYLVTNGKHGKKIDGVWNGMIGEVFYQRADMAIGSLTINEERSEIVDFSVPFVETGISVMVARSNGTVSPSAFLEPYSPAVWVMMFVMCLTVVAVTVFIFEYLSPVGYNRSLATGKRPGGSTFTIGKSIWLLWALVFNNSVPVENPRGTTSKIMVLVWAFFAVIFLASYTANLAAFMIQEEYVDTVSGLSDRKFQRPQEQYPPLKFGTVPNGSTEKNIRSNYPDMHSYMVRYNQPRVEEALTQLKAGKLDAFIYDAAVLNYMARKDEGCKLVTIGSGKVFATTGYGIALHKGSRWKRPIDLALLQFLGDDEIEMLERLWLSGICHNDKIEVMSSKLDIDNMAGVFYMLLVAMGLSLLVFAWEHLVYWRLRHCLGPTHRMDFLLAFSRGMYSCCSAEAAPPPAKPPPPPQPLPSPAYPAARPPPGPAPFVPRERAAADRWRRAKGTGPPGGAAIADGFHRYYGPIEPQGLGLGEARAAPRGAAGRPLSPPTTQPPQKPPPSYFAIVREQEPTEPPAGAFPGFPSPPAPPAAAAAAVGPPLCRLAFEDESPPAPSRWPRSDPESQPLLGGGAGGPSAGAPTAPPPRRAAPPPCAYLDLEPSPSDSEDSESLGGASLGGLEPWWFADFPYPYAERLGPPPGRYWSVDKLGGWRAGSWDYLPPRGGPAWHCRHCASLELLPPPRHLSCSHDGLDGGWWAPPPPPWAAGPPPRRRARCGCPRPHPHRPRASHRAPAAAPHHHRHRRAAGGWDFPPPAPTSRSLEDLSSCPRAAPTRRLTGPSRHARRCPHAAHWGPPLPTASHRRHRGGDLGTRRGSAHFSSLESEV

The molecule `N[C@@H](CC(=O)O)C(=O)O` [L-aspartate] gave an EC50 in experiment [1] of 5 µM. Further, the X-ray crystallography entry in experiment [2] was “GluN2D ligand-binding domain structures in complex with D- and L-glutamate, L-aspartate, and NMDA”.

For the molecule `N[C@@H](CCC(=O)O)C(=O)O` [L-glutamate], the X-ray crystallography result in experiment [2] was “GluN2D ligand-binding domain structures in complex with D- and L-glutamate, L-aspartate, and NMDA”.

In the case of `N[C@H](CCC(=O)O)C(=O)O` [D-glutamate], the X-ray crystallography result in experiment [2] was “GluN2D ligand-binding domain structures in complex with D- and L-glutamate, L-aspartate, and NMDA”.

Broadly, the EC50 is the concentration giving half of the maximal effect.
